Source: PubChem BioAssay (several laboratories)
Sampled rows, rich in hits. Any-hit rate of the full collection: about 3.7%.
RAM inhibit = inhibitors of the yeast RAM network; S. cerevisiae dse1pr::URA3 reporter, 5-FOA growth OD615, 2 d; analog-sensitive cbk1-as2 kinase mutant strain; AID 868; inhibition, % at 50 µM; actives 1.8% (n = 190,000);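 active = inhibition above a set limit, 3 SD over mean compound inhibition, cut at about 8.4% in these data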;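 note: inhibition rescues growth on 5-FOA so higher OD means more RAM inhibition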
Efa HMGR inh = inhibitors of class II HMG-CoA reductase from Enterococcus faecalis; purified E. faecalis HMGR, NADPH absorbance 340 nm kinetic; inhibition, % at 10 µM; actives 0.41% (n = 190,000); AID 1066;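 active = inhibition above a set limit, the median over all tested compounds plus 3 SD, cut at about 9.5% in these data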;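 note: enzyme runs in reverse so mevalonate oxidation gives rising NADPH absorbance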
Insulin prom inh = TRM-6 insulin promoter activity inhibition; TRM-6 cells, insulin promoter-eGFP reporter, imaging; reporter expression induced with tamoxifen; inhibition, % at 2 µM; actives 0.9% (n = 130,000);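 active = inhibition above the mean plus 3 SD, with well images judged a real hit on visual review, cut at about 60% in these data, passing the limit was not always enough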
Yeast lifespan up = yeast lifespan extension | S. cerevisiae growth with nicotinamide, OD615; deaD strain in restrictive glucose medium | inhibition of the nicotinamide effect, % at 10 µM | actives 0.68% (n = 130,000);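 active = inhibition above a set limit, placed 3 SD over the median of all compounds, cut at about 26% in these data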
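Measured by: optical density (absorbance) at 615 nm; System: modified budding yeast, DeaD strain; Medium: restrictive CSMM-D dextrose medium; Timing: 4 h preincubation then 48 h treatment at 30 °C.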
BB579 growth dn = chemicals that inhibit yeast BB579 growth in restrictive medium (lifespan-shortening candidates); inhibition, % at 10 µM; AID 804; S. cerevisiae BB579 growth, OD615, 48 h; actives 0.51% (n = 140,000);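 active = inhibition above a set limit, 3 SD over the mean compound inhibition, cut at about 44% in these data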
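Test system: Saccharomyces cerevisiae DeaD strain BB579, replicative lifespan model yeast | Buffer or medium: Restrictive CSMM-D medium | Doses: One dose, 10 µM compound with 0.25% DMSO | Incubation: 48 h exposure, 30 °C | Detection: Culture absorbance at 615 nm | Control set: Amphotericin B at 10 µg/mL as positive control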
Hits are given with their value; – = inactive; · = no result given.

SMILES	RAM inhibit	Efa HMGR inh	Insulin prom inh	Yeast lifespan up	BB579 growth dn
O=C(Nc1ccc(-c2nc3ccccc3[nH]2)cc1)c1ccco1	9.5	–	·	–	–
O=C(Nc1ccc(OC(F)F)cc1)Nc1cccc(C(F)(F)F)c1	–	–	–	–	–
O=[N+]([O-])c1cccc(-c2nc(NCc3ccccc3)c3ccccc3n2)c1	8.7	–	–	–	–
CS(=O)(=O)N1CC(C(=O)O)Oc2ccc(CC(=O)O)cc21 (stereo not given)	–	–	·	·	·
O=C(O)[C@H]1CCCC[C@H]1C(=O)NCCNC(=O)[C@@H]1CCCC[C@@H]1C(=O)O	–	–	100.0	–	–
CC(Sc1ccccc1)C(=O)NN=C1CCN(C)CC1 (stereo not given)	–	–	·	·	·
Cc1ccccc1OCCSCc1nc2ccccc2[nH]1	–	–	–	–	–
Cc1cc(C(=O)COC(=O)c2ccc(Br)o2)c(C)n1Cc1ccco1	10	–	·	·	·
CCn1ccnc1CNC(=O)CC1C(=O)NCCN1CC(c1ccccc1)c1ccccc1 (stereo not given)	–	–	·	·	·
Cc1ccc(NC(=O)CN2CCN(CCN=CC3=C(O)CC(c4ccccc4)CC3=O)CC2)cc1 (stereo not given)	–	–	–	60	–
Cc1cc2sc(C(=O)O)c(C)c2s1	–	–	–	·	58
COc1ccc2cc(C(C)c3nc4ccccc4c(=O)n3N)ccc2c1 (stereo not given)	–	–	–	30.9	–
O=C(NCc1n[nH]c(=S)n1-c1ccccc1)c1cccs1	–	12	–	·	·
Cc1ccc(C(=O)Cn2cnc3ccccc3c2=O)cc1	–	10.1	–	·	–
C=CCN1C(=O)C(Cc2ccccc2)SC1=Nc1ccc(C(=O)O)cc1 (stereo not given)	–	–	–	–	–
Cc1nc(C)c(-c2csc(Nc3cccnc3)n2)s1	–	–	87	–	–
CCOC(=O)CC(=O)CSc1nc2c(C)c(C)ccc2cc1C	–	–	–	–	–
O=C(COC(=O)C1(c2ccc(F)cc2)CCCC1)NCc1ccco1	–	–	·	·	·
CCC1(C)Cc2nc3[nH]c(=S)n(-c4ccccc4)c(=O)c3cc2CO1 (stereo not given)	8.5	–	–	–	–
Cc1c(C(=O)N2CCN(c3ccccn3)CC2)oc2ccccc12	–	–	–	–	–
Cc1ccc(C(=O)NC(=S)Nc2cccc(NC(=O)c3ccccc3Cl)c2)cc1[N+](=O)[O-]	–	–	–	–	–
O=C(CCc1nnc(Cc2ccc3c(c2)OCO3)o1)NCc1nc2ccccc2s1	–	–	78	·	·
CC(NC(=O)OC(C)(C)C)C(=O)N1CCCC1C(=O)NC(Cc1ccccc1)C(N)=O (stereo not given)	–	–	–	–	–
O=C(Nc1ccc(Cl)cc1)/C(=C/c1cccc(O)c1)c1nc2ccccc2s1	8.5	–	–	–	–
Cc1cc(C)cc(NC(=S)NCc2ccc3[nH]c4c(c3c2)CCCC4)c1	–	–	–	–	–
SMILES	RAM inhibit	Efa HMGR inh	Insulin prom inh	Yeast lifespan up	BB579 growth dn
Cn1cccc1C(=O)Nc1nc(-c2ccccn2)cs1	–	–	–	–	46
CCN(CC)CCN(C)C1CCC(c2ccccc2)CC1 (stereo not given)	–	–	–	–	–
Oc1c(C(Nc2nc3ccccc3s2)c2ccco2)ccc2cccnc12 (stereo not given)	–	–	·	–	74
COCCN1Cc2cc3cc(C)ccc3nc2SC1=Nc1cccc(OC)c1	–	–	–	·	·
Cc1ccc(C)c(SCC(=O)Nc2cc(C)nn2-c2ccc(F)cc2)c1	8.6	–	·	–	–
O=C(CN1CCN(c2nc(-c3ccccc3)cs2)CC1)NNC(=O)c1ccco1	–	–	·	·	·
COc1cc2c(cc1NC(=O)CSc1nccn1C)oc1ccccc12	–	–	–	–	–
CCCSc1cc(NCCOC(C)=O)c([N+](=O)[O-])c2nonc12	–	–	–	–	–
O=C(NCC(=O)N(c1cccc(F)c1)C(C(=O)NC1CCCC1)c1cccnc1)c1cccs1 (stereo not given)	–	–	–	·	·
O=S1(=O)C=C(Sc2nc3ccccc3s2)c2ccccc21	–	–	·	69	–
COc1nc(N/N=C/c2ccccc2F)nc(N2CCCCC2)n1	–	–	–	–	–
CCOC(=O)c1c(C)oc2c1c1c(c3ccccc32)OCN(Cc2cccnc2)C1	–	–	–	–	–
O=C(COC(=O)c1ccncc1)Nc1ccccc1	–	–	–	·	·
Cc1ccc(N/N=C/c2c(O)cc(C)oc2=O)cc1	–	–	–	–	96
O=C(O)c1cc(-c2ccc(/C=C3/SC(=S)N(Cc4ccccc4)C3=O)o2)ccc1Cl	9.4	–	·	·	·
COc1ccc(CC(=O)OCc2cc(=O)n3cc(Br)ccc3n2)cc1OC	–	17	–	·	·
CC(=C/C(=O)O)/C=C/c1ccco1	–	–	–	28.3	–
CCCC(=O)NCc1cc(-c2nn(C)c(=O)c3ccccc23)ccc1OC	–	–	–	·	·
COc1ccc2[nH]c3c(NCCC4=CCCCC4)ncnc3c2c1	–	–	65	·	·
O=C(Nc1ccccc1)C1=C[C@@H](C2CCCCC2)C[C@@H](OCCCCO)O1	–	–	·	·	·
CCOc1ccc(CC(=O)OCc2cc(=O)n3cc(Br)ccc3n2)cc1	–	–	–	·	·
C=CCN(c1cccc(C(F)(F)F)c1)S(=O)(=O)c1cccc(C(=O)OCC(=O)Nc2ccccc2)c1	9.0	–	–	–	–
O=C1CC2c3ccccc3C1C1C(=O)N(Cc3ccccc3)C(=O)C21 (stereo not given)	–	–	·	·	·
S=C(NCc1ccc2[nH]c3c(c2c1)CCCC3)Nc1ccccc1	–	9.8	–	–	–
O=C1CCCN1CCCNc1ncnc2c1[nH]c1ccc(Cl)cc12	–	–	81	–	–
SMILES	RAM inhibit	Efa HMGR inh	Insulin prom inh	Yeast lifespan up	BB579 growth dn
COc1ccc(CNC(=O)c2csc(Cc3ccc(OC)cc3)n2)cc1	–	–	–	–	–
O=C(CCCCCNC(=O)c1ccccc1Br)N=Nc1c(O)[nH]c2ccccc12	–	–	·	·	·
O=[N+]([O-])c1c(NCCCO)cc(Sc2nc3ccccc3s2)c2nonc12	–	–	–	–	–
CC1(C)CC(=O)c2c(O)cc(OCc3ccc(Br)cc3)cc2O1	8.7	–	–	–	–
CNC(=S)N/N=C1\C(=O)c2cccc3cccc1c23	–	–	–	–	–
CC1=NN(Cc2ccccc2)C(=O)C1C(c1ccc(Cl)cc1)C(C#N)C#N (stereo not given)	–	–	·	41	–
COc1ccc(S(=O)(=O)NCCSCc2ccccc2C)cc1Br	9.9	–	–	–	–
N#Cc1cc2c(nc1SCC1COc3ccccc3O1)CCC2 (stereo not given)	–	–	–	–	–
COc1ccc(C)cc1NC(=O)CSc1nnc(CC(=O)Nc2ccccc2C)n1C	–	–	66.7	–	–
CCOc1ccc(S(=O)(=O)n2cc(-c3ccc(F)cc3)c(N)n2)cc1	–	–	86.7	–	–
CC(C)C[C@H](NC(=O)c1ccc(OC2CCN(C(=O)C3CC3)CC2)cc1)C(N)=O	–	–	·	·	·
CSCCC(=O)Nc1nc(-c2ccccn2)cs1	–	–	–	·	·
O=C(COC(=O)CC1c2ccccc2CCN1S(=O)(=O)c1ccc(F)cc1)Nc1ccccc1 (stereo not given)	8.6	–	–	–	–
